In ChEMBL document CHEMBL2401635, “Synthesis and biological properties of novel brefeldin A analogues” (J Med Chem, 2013):
Calls of active or inactive are those of the source. No cut-off for these calls is given here.

Tests used:
[1] = Cytotoxicity against human HeLa R19 cells assessed as reduction of cell viability at 0.5 to 50 uM by MTS assay; format: cell-based; settings: hela r19, 50 µM
[2] = test system: Coxsackievirus B3; test: Antiviral activity against Coxsackievirus B3 infected in human HeLa R19 cells assessed as inhibition of viral replication at 0.5 uM after 7 hrs by luciferase reporter gene assay; format: functional, organism-based
Procedure, shortened: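 HeLa R19 subconfluent monolayers infected 30 min at 37 °C with Renilla luciferase-expressing CVB3 (RLuc-CVB3), MOI 0.1 CCID50; inoculum replaced by medium with compound (0.5, 5 or 50 μM final; 5 mM DMSO stock) or matched DMSO control. After 7 h, cells lysed and Renilla luciferase read as replication measure; triplicates normalized to mean of same-DMSO-dilution controls.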

[3] = test system: Coxsackievirus B3; test: Antiviral activity against Coxsackievirus B3 infected in human HeLa R19 cells assessed as inhibition of viral replication at 5 to 50 uM after 7 hrs by luciferase reporter gene assay; format: functional, organism-based
Procedure, shortened: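 HeLa R19 subconfluent monolayers infected 30 min at 37 °C with Renilla luciferase-expressing CVB3, MOI 0.1 CCID50; virus replaced by medium with 0.5, 5 or 50 μM compound (5 mM DMSO stock) or matching DMSO. After 7 h, lysed and Renilla luciferase read; triplicates normalized to same-DMSO-dilution controls, shown as means ± SEM on log scale.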

[4] = test system: HeLa; test: Induction of golgi apparatus disassembly in human HeLa cells at 5 uM incubated for 60 mins followed by compound washout measured after 2 hrs by confocal microscopic analysis; format: functional, cell-based
Procedure, shortened: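 Reassembly: HeLa cells given 5 μM final compound for 60 min at 37 °C, drug removed, then 2 h further in drug-free medium; fixed, anti-GM130 immunolabeled (paraformaldehyde fixation, Triton permeabilization, BSA block, Alexa 546 secondary) and examined by confocal microscopy; untreated medium controls.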

[5] = test system: HeLa; test: Induction of golgi apparatus disassembly in human HeLa cells at 5 uM after 30 to 60 mins by confocal microscopic analysis; format: functional, cell-based
Procedure, shortened: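 HeLa cells in DMEM, 10% FBS, penicillin/streptomycin, 2 mM L-glutamine, exposed to 5 μM final compound at 37 °C for 30 or 60 min; fixed 4% paraformaldehyde 20 min, NH4Cl quench, 0.5% Triton X-100 permeabilization, 5% BSA block, anti-GM130 (cis Golgi) with Alexa 546 secondary; confocal imaging.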

[6] = Cytostatic activity against human NCI60 cells by SRB assay; format: functional; settings: for CC50: read-out: LC50 (the source's name)
Procedure, shortened: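 NCI screen: single 10 μM dose first; active compounds then run at five concentrations on the same cell panel to give GI50, TGI and LC50, reported as averages over all cell lines; mean of two 5-dose tests, or one test where noted.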

[7] = test system: Nicotiana tabacum; test: Induction of morphological changes of golgi apparatus in tobacco mesophyll protoplast expressing Man1-RFP at 90 uM after 30 mins by confocal laser scanning microscopic analysis; format: functional
Procedure, shortened: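 Nicotiana tabacum cv. Petit Havana mesophyll protoplasts transiently expressing cis-Golgi marker Man1-RFP, treated 30 min with 90 μM compound (dissolved in DMSO) in half MS medium, untreated controls; observed by CLSM with 63× water-immersion objective.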

[8] = test system: Arabidopsis thaliana; test: Induction of morphological changes of golgi apparatus in Arabidopsis thaliana root cells expressing ST-YFP/VHAa1-RFP at 90 uM after 30 mins by confocal laser scanning microscopic analysis; format: functional
Procedure, shortened: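 Arabidopsis thaliana stably expressing VHAa1-RFP/N-ST-YFP grown from surface-sterilized seed on half-strength MS, 1% sucrose, 22 °C, 16 h days; roots treated 30 min with 90 μM compound (DMSO solution) in half MS medium, untreated controls; imaged by CLSM with 63× water-immersion objective.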

[9] = Toxicity in ip dosed mouse; format: organism-based; settings: in vivo

Structure (SMILES)	Activity [1]	inhibition [2]	inhibition [3]	Activity [4]	Activity [5]	GI50 [6]	TGI [6]	CC50 [6]	Activity [7]	Activity [8]	LD50 [9]
O=C1/C=C/[C@@H](O)[C@@H]2C[C@@H](O)C[C@H]2/C=C/CCC[C@H](CCc2ccc(C(F)(F)F)cc2)O1	Non-toxic	Active	Active	inactive	Active	0.212 µM	5.97 µM	66.2 µM	Active		
Nc1ccc(CC[C@H]2CCC/C=C/[C@@H]3C[C@H](O)C[C@H]3[C@H](O)/C=C/C(=O)O2)cc1						0.0343 µM	2.68 µM	56.3 µM			
CC(=O)Nc1ccc(CC[C@H]2CCC/C=C/[C@@H]3C[C@H](O)C[C@H]3[C@H](O)/C=C/C(=O)O2)cc1	Non-toxic		Active			0.152 µM	5.7 µM	51.6 µM	Active		
COCC[C@H]1CCC/C=C/[C@@H]2C[C@H](O)C[C@H]2[C@H](O)/C=C/C(=O)O1	Non-toxic		Active			0.0902 µM	5.78 µM	42.3 µM			
O=C1/C=C/[C@@H](O)[C@@H]2C[C@@H](O)C[C@H]2/C=C/CCC[C@H](CCc2ccc3cccnc3c2)O1						0.262 µM	7.61 µM	63.9 µM	Active		
C=C[C@H]1CCC/C=C/[C@@H]2C[C@H](O)C[C@H]2[C@H](O)/C=C/C(=O)O1	Non-toxic		Active		Active	0.0319 µM	4.91 µM	39 µM		Active	
O=C1/C=C/[C@@H](O)[C@@H]2C[C@@H](O)C[C@H]2/C=C/CCC[C@H](CCc2cccc3ccccc23)O1	Non-toxic		Active	inactive		0.0739 µM	2.28 µM	25.1 µM			
O=C1/C=C/[C@@H](O)[C@@H]2C[C@@H](O)C[C@H]2/C=C/CCC[C@H](CCOCc2ccccc2)O1	Non-toxic		Active			0.0809 µM	5.05 µM	35.5 µM			
O=C1/C=C/[C@@H](O)[C@@H]2C[C@@H](O)C[C@H]2/C=C/CCC[C@H](CCc2ccc(F)cc2)O1	Non-toxic		Active								
O=C1/C=C/[C@@H](O)[C@@H]2C[C@@H](O)C[C@H]2/C=C/CCC[C@H](CO)O1						2.57 µM	38 µM	85.1 µM			
O=C1/C=C/[C@@H](O)[C@@H]2C[C@@H](O)C[C@H]2/C=C/CCC[C@H](CCc2ccccc2)O1	Non-toxic		Active	inactive		0.0299 µM	2.04 µM	40 µM	Active		
C=C[C@@H]1CCC/C=C/[C@@H]2C[C@H](O)C[C@H]2[C@H](O)/C=C/C(=O)O1						0.631 µM	17.8 µM	66.3 µM			
C[C@H]1CCC/C=C/[C@@H]2C[C@H](O)C[C@H]2[C@H](O)/C=C/C(=O)O1 [BREFELDIN A]	Non-toxic	Active	Active	inactive	Active	0.0206 µM	3.48 µM	52.6 µM	Active	Active	> 200 mg/kg
CC(=O)[C@H]1CCC/C=C/[C@@H]2C[C@H](O)C[C@H]2[C@H](O)/C=C/C(=O)O1	Non-toxic		Active			0.594 µM	13.3 µM	61.7 µM			
O=C1/C=C/[C@@H](O)[C@@H]2C[C@@H](O)C[C@H]2/C=C/CCCCO1						0.631 µM	20.9 µM	69.2 µM			
O=C1/C=C/[C@@H](O)[C@@H]2C[C@@H](O)C[C@H]2/C=C/CCC[C@H](CCO)O1	Non-toxic		Active			0.178 µM	7.69 µM	47.6 µM			
CC[C@H]1CCC/C=C/[C@@H]2C[C@H](O)C[C@H]2[C@H](O)/C=C/C(=O)O1						0.0446 µM	5.82 µM	35.8 µM		Active	
O=C1/C=C/[C@@H](O)[C@@H]2C[C@@H](O)C[C@H]2/C=C/CCC[C@H](C(F)(F)F)O1						0.321 µM	5.49 µM	48.2 µM			
